What was measured:
[1] = Selectivity index, ratio of IC50 for human MCF7 cells to IC50 for chloroquine-resistant Plasmodium falciparum Dd2; format: toxicity, cell-based; details: read-out: Selectivity Index
[2] = system: Plasmodium falciparum; assay: Antimalarial activity against chloroquine-sensitive Plasmodium falciparum 3D7 infected in erythrocytes after 48 hrs by SYBR Green 1-based fluorescence assay; format: functional, organism-based; details: 3D7, 48 h
In short: (§1)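 Parasites grown in fresh erythrocytes in RPMI 1640 with 25 mM HEPES, 6.8 mM hypoxanthine, 10% AlbuMAX II, 37 °C under 5% O2/3–5% CO2/N2. Compounds from DMSO stocks tested at 0.156–100 µg/mL in duplicate, with 1% parasitaemia ring stages at 2% haematocrit, 48 h at 37 °C. SYBR Green I lysis buffer added, 1 h dark at room temperature, fluorescence read at 485/535 nm, IC50 by nonlinear fit.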

[3] = Selectivity index, ratio of IC50 for human MCF7 cells to IC50 for chloroquine-sensitive Plasmodium falciparum 3D7; format: toxicity, cell-based; details: read-out: Selectivity Index
[4] = system: Plasmodium falciparum; assay: Antimalarial activity against chloroquine-resistant Plasmodium falciparum Dd2 infected in erythrocytes after 48 hrs by SYBR Green 1-based fluorescence assay; format: functional, organism-based; details: Dd2, 48 h; in short: as §1
[5] = system: MCF7; assay: Cytotoxicity against human MCF7 cells after 24 hrs by MTT assay; format: cell-based; details: MCF7, 24 h
In short: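 MCF-7 grown in RPMI 1640 with 10% heat-inactivated horse serum, 2 mM L-glutamine, antibiotics; 5% CO2, 37 °C. 2 × 10^4 cells/well added to serially diluted compound, 24 h at 37 °C; MTT (5 mg/mL stock) 4 h, then 10% SDS overnight; OD 550 nm (ref 630 nm). Growth inhibition vs cell and medium controls; IC50 as mean ± SD of three experiments.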

SMILES	selectivity ratio [1]	IC50 [2] [µM]	selectivity ratio [3]	IC50 [4] [µM]	IC50 [5] [µM]
CO[C@H]1C=C2[C@@H](CC[C@H](O)C2(C)C)[C@]2(C)C[C@@H](O)[C@]3(C)[C@@H]([C@H](C)C/C=C/C(C)(C)O)CC[C@@]3(C)[C@H]12	2	17.7	3.1	28.3	55.4
C[C@H](C/C=C/C(C)(C)O)[C@H]1CC[C@@]2(C)[C@@H]3[C@@H](O)C=C4[C@@H](CC[C@H](O)C4(C)C)[C@]3(C)CC[C@]12C	0.9	30.6	1.5	50.1	
C[C@H](C/C=C/C(C)(C)O)[C@H]1CC[C@@]2(C)[C@@H]3[C@@H](O)C=C4[C@@H](CC[C@H](O)[C@]4(C)CO)[C@]3(C)CC[C@]12C [BALSAMINAGENIN A]	2.4	19.1	3.4	27.3	65.1
COC(C)(C)/C=C/C[C@@H](C)[C@H]1CC[C@@]2(C)[C@@H]3[C@@H](O)C=C4[C@@H](CC[C@H](O)[C@]4(C)CO)[C@]3(C)CC[C@]12C [BALSAMINAGENIN B]	1.8	18.7	1.8	19.2	34
C=C(C)[C@@H](O)[C@H](O)C[C@@H](C)[C@H]1CC[C@@]2(C)[C@@H]3[C@@H](O)C=C4[C@@H](CC[C@H](O)[C@]4(C)CO)[C@]3(C)CC[C@]12C [BALSAMINAPENTAOL A]	1.4	14.6	3.2	33	
CC(C)=C[C@H](O)C[C@@H](C)[C@H]1CC[C@@]2(C)[C@@H]3[C@@H](O)C=C4[C@@H](CC[C@H](O)[C@]4(C)CO)[C@]3(C)CC[C@]12C [BALSAMINOL A]	1.7	17.1	2.3	23.5	
CO[C@H]1C=C2[C@@H](CC[C@H](O)[C@]2(C)CO)[C@]2(C)CC[C@]3(C)[C@@H]([C@H](C)C[C@@H](O)C=C(C)C)CC[C@@]3(C)[C@H]12 [BALSAMINOL B]	1.7	15.2	2	17.9	31
CC(C)=CC(=O)C[C@@H](C)[C@H]1CC[C@@]2(C)[C@@H]3C(=O)C=C4[C@@H](CC[C@H](O)[C@]4(C)CO)[C@]3(C)CC[C@]12C [BALSAMINOL C]	3.2	19.6	3.6	22.4	70.5
CC(=O)C[C@@H](C)[C@H]1CC[C@@]2(C)[C@@H]3C(=O)C=C4[C@@H](CC[C@H](O)[C@]4(C)CO)[C@]3(C)CC[C@]12C [BALSAMINOL D]	> 2.9	25.9	> 5.1	45.6	> 133
CC(C)=C[C@H](O)C[C@@H](C)[C@H]1CC[C@@]2(C)[C@@H]3C(=O)C=C4[C@@H](CC[C@H](O)C4(C)C)[C@]3(C)CC[C@]12C [BALSAMINOL E]	2.3	20.4	2.2	19.6	44.2
COC(C)(C)/C=C/C[C@@H](C)[C@H]1CC[C@@]2(C)[C@@H]3[C@@H](O[C@H]4O[C@@H](CO)[C@H](O)[C@H](O)[C@@H]4O)C=C4[C@@H](CC[C@H](O)C4(C)C)[C@]3(C)CC[C@]12C [BALSAMINOSIDE A]	4.7	4.6	4.2	4	19
C[C@H](C/C=C/C(C)(C)O)[C@H]1CC[C@@]2(C)[C@@H]3[C@@H](O)C=C4[C@@H](CC[C@H](O)C4(C)C)[C@]3(C)C[C@@H](O)[C@]12C [CUCURBALSAMINOL A]	> 7.6	13.2	> 10.1	17.6	> 133
CC(C)=C[C@H](O)C[C@@H](C)[C@H]1CC[C@@]2(C)[C@@H]3C=C[C@@]45OC[C@]3(CC[C@]12C)[C@@H]4CC[C@H](O)C5(C)C [KARAVILAGENIN E]	3.7	7.4	4.2	8.2	

Reference: ChEMBL document CHEMBL1250425, “New antimalarials with a triterpenic scaffold from Momordica balsamina” (Bioorg Med Chem, 2010)
